This is a sample that favours compounds with a hit; in the whole collection about 3.3% have one here.
Myeloid diff MLP: induction of myeloid progenitor differentiation, primary screen, cell-based, flow cytometry, MLPCN library. ER-HoxA9 myeloid progenitors, lysozyme-GFP differentiation. calls only at 10 µM. 360,000 compounds, 1% hits. AID 624256, 2012;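 active = normalized GFP-positive differentiation at or above the plate's own cutoff, the solvent-only control mean plus 3 SD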;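 note: cells exposed to compound for four days before flow analysis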
NRP1-CendR mod: modulators of CendR peptide binding to NRP-1, primary screen, biochemical, fluorescence polarization, uHTS | Neuropilin-1 (Homo sapiens), O14786 | FAM-RPARPAR peptide binding to NRP-1 | inhibition, % at 25 µM | 360,000 compounds, 0.85% hits;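 active = inhibition or corrected inhibition above about 18%, plus a signal ratio from 0.5 to 1.5, limit read from the data, passing the limit was not always enough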
ABCB6 inh MLPCN: ABCB6 transporter inhibitors, primary screen, K562-ABCB6 cells, flow cytometry, MLPCN library; K562-ABCB6 porphyrin accumulation, 1 h; active compounds read low; fluorescence ratio to DMSO, % at 10 µM; AID 602162, 2011; 360,000 compounds, 0.19% hits; ATP-binding cassette sub-family B member 6 (Homo sapiens), Q9NP58;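 active = fluorescence ratio to DMSO below 75%, the collection mean minus 3 SD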;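 note: signal is porphyrin accumulated inside mitochondria; 100% equals median channel fluorescence of DMSO control wells; lower ratio means ABCB6 inhibition with less porphyrin fluorescence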
ATG4B inh: ATG4B protease inhibitors, primary screen, biochemical, fluorescence, uHTS; ATG4B cleavage of LC3-PLA2, NBD-HPC fluorescence, 1 h; inhibition, % at 8.33 µM; 340,000 compounds, 0.51% hits; AID 504462, 2011; in the data active = inhibition above about 40%
Target sequence (Q9Y4P1 whole entry, looked up): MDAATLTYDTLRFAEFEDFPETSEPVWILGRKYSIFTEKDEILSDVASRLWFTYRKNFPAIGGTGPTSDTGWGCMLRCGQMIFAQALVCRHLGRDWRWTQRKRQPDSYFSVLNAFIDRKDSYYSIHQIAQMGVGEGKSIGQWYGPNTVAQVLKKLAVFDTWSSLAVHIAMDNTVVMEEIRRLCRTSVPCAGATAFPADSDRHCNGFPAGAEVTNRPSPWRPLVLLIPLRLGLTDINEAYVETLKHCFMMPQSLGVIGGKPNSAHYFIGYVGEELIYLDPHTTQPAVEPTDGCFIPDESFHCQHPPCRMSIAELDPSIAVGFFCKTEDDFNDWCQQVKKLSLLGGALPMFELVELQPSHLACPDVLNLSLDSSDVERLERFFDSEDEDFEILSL
Granule exo inh: LAMP-1 surface exposure blockers, TALL-104 cells – cell-based, flow cytometry, MLPCN library, primary screen; TALL-104 LAMP-1 surface exposure; cells stimulated with thapsigargin and PMA; inhibition, % at 10 µM; 360,000 compounds, 0.66% hits;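 active = inhibition above about 55%, limit read from the data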
Arr AP2 block: inhibitors of beta-arrestin/AP2 binding, primary screen, biochemical, GPCR trafficking, flow cytometry; 340,000 compounds, 0.31% hits; FITC-arrestin peptide / GST-AP2 beads; AP2 beta2 appendage carries R879A mutation; inhibition, % at 10 µM; AID 504490, 2011;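 active = inhibition above a set limit, near 3 SD of compounds lacking own fluorescence, cut at about 54% in these data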;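 note: plate controls were DMSO wells for no effect and 5 µM unlabelled arrestin peptide for full effect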
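System: GST-AP2 R879A bound to glutathione beads, E. coli-expressed. Also added: 50 nM FITC-arrestin peptide. Schedule: compound with beads 12 min RT, then probe 1 h RT. Signal: bead flow cytometry, FITC channel. Read-out basis: percent response.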
ATG4B conf: ATG4B protease inhibitors, retest, confirmation, biochemical, fluorescence, single concentration | inhibition, % at 8.33 µM | 320 compounds, 92% hits | ATG4B protease fluorescent substrate cleavage assay | shares compounds with ATG4B inh; in the data active = inhibition above about 39%
PLA2 counter: PLA2 enzyme inhibition, counter-screen for ATG4B inhibitor project, biochemical, single concentration, uHTS hits | 1,600 compounds, 66% hits | inhibition, % at 8.33 µM | purified PLA2, NBD-C6-HPC fluorescence, 45 min | shares compounds with ATG4B inh; in the data active = inhibition above about 50%
The depositor's hits bear a star.

`COc1cc(C)c(CN2CCN(c3ccccc3)CC2)cc1C` gave Myeloid diff MLP inactive, NRP1-CendR mod 36.0*, ABCB6 inh MLPCN 93.0, ATG4B inh -7.5, Granule exo inh 0.5 and Arr AP2 block -5.9.
`O=c1c2ccccc2nc(-c2ccccc2)n1-c1ccccc1O` gave Myeloid diff MLP inactive, NRP1-CendR mod -14.9, ABCB6 inh MLPCN 107.0, ATG4B inh 27.7, Granule exo inh -3.1 and Arr AP2 block -4.4.
Screening Cc1cc(/C=C2\C(=O)NC(=O)N(c3ccc(Cl)cc3)C2=O)c(C)n1-c1sc2c(c1C#N)CCCC2 returned Myeloid diff MLP inactive, NRP1-CendR mod -144.7, ABCB6 inh MLPCN 105.0, ATG4B inh 43.3*, Granule exo inh -5.3, Arr AP2 block 2.3, ATG4B conf 63.0* and PLA2 counter 19.4.
For COc1cccc(C(c2nnnn2C(C)(C)C)N2CCC3(CC2)C(=O)NCN3c2ccccc2)c1OC (stereo not drawn) the results were Myeloid diff MLP inactive, NRP1-CendR mod 3.7, ABCB6 inh MLPCN 97.0 and Granule exo inh 5.4.
NC(N)=N/N=C/c1ccc(N(c2ccccc2)c2ccccc2)cc1 was read as NRP1-CendR mod 25.0*, ABCB6 inh MLPCN 98.0, ATG4B inh 53.2*, Granule exo inh 25.1, Arr AP2 block -9.6 and PLA2 counter 65.5*.
CC(=O)N1CCN(Cc2ccc(Cl)nc2)CC1 was read as Myeloid diff MLP inactive, NRP1-CendR mod -3.3, ABCB6 inh MLPCN 94.0, ATG4B inh -9.3, Granule exo inh -14.1 and Arr AP2 block 6.7.
Cc1cc(NC(=O)COC(=O)c2c(C)nn(Cc3ccccc3)c2C)no1 was read as Myeloid diff MLP inactive, NRP1-CendR mod -4.7, ABCB6 inh MLPCN 96.0, ATG4B inh -10.5, Granule exo inh -2.4 and Arr AP2 block 14.4.
`CSc1ccc(NC(=O)C2(C)CCN2C(=O)C2(c3ccccc3)CC2)cc1` (stereo not drawn) gave Myeloid diff MLP inactive, NRP1-CendR mod -4.3, ABCB6 inh MLPCN 97.0 and Granule exo inh -3.7.
`CCOC(=O)[C@]12Cc3cc(Cl)ccc3[C@H]1N(C)C(=O)c1cc(OC)ccc12` gave Myeloid diff MLP active, NRP1-CendR mod -0.8, ABCB6 inh MLPCN 92.0 and Granule exo inh 1.6.
`O=C1CC=C2C3CC4N(CCC45c4ccccc4N1C25)CC3=CCO` (stereo not drawn) gave Myeloid diff MLP inactive, NRP1-CendR mod -1.4, ABCB6 inh MLPCN 93.0, ATG4B inh -4.8, Granule exo inh -2.5 and Arr AP2 block -1.8.
COC(=O)C1=C(c2c(C)noc2C)C[C@@H]2CC[C@H]1N2C(=O)NCCO was read as Myeloid diff MLP inactive, NRP1-CendR mod 14.9, ABCB6 inh MLPCN 101.0, ATG4B inh -8.1, Granule exo inh 2.3 and Arr AP2 block 2.2.
`Cc1nc2ccccn2c1P(=S)(c1ccccc1)c1ccccc1` gave Myeloid diff MLP inactive, NRP1-CendR mod -10.4, ABCB6 inh MLPCN 101.0 and Granule exo inh 3.1.

High-throughput results (PubChem)
